# Screening results as filed in PubChem.
# Sampled rows, rich in hits. Any-hit rate of the full collection: about 2.4%.
# MC4R barr agon – activates human MC4R beta-arrestin recruitment. P32245. U2OS MC4R beta-arrestin complementation, luminescence; percent of melanotan II response, DMSO zero. activation, % at 8.9 µM. hit rate 0.98% among 360,000. AID 540308;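 active = activation above a per-plate cutoff, the mean activation of sample wells on that plate plus 3 SD, cut at about 8% in these data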
# aDG glyco up – alpha-DG glycosylation activation. hit rate 0.22% among 360,000. activation, % at 10 µM. AID 624168. Pro5-aDG cells, alpha-DG glycosylation AlphaScreen (IIH6); 0% Pro5, 100% B10-LARGE cell signal;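 active = activation of at least 8% versus controls, or a plate z-score of at least 8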;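 note: Pro5 are CHO cells carrying HIG-tagged alpha-DG that lacks glycosylation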
# TAG inh – inhibitors of triacylglycerol accumulation; hit rate 0.66% among 230,000; H9c2 cells, Nile Red lipid (TAG) fluorescence; cells loaded with 200 µM oleic acid; inhibition, % at 12.5 µM;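 active = pattern-corrected inhibition of lipid staining of at least 50% with the nuclear-stain viability signal not falling by more than 50%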
# TbMetRS inhib – blocks T. brucei methionyl-tRNA synthetase activity. purified T. brucei MetRS, ATP depletion, Kinase-Glo luminescence. inhibition, % at 11.9 µM. hit rate 0.4% among 360,000;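 active = inhibition above a per-plate cutoff of the control wells' mean inhibition plus 3 SD, cut at about 5.5% in these data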
#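 Test system – parasite MetRS enzyme · Reagent – substrates ATP, L-methionine and bulk Escherichia coli tRNA · Doses – 11.9 µM compound single dose, 0.9% DMSO · Times – 15 min enzyme-compound preincubation, 2 h reaction, 10 min detection, 25 °C · Signal – Kinase-Glo luminescence, ATP depletion format · Controls – DMSO-only wells as low control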
# NTR1 agonist – NTR1 (human) agonism | NTR1-U2OS beta-arrestin-GFP spot imaging, agonist mode | activation, % at 20 µM | hit rate 0.17% among 330,000 | AID 493036;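 active = activation at or above 40% of the spot to cytoplasm intensity ratio, with at least 20 cells analyzed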
# Target sequence (P30989 whole entry, looked up): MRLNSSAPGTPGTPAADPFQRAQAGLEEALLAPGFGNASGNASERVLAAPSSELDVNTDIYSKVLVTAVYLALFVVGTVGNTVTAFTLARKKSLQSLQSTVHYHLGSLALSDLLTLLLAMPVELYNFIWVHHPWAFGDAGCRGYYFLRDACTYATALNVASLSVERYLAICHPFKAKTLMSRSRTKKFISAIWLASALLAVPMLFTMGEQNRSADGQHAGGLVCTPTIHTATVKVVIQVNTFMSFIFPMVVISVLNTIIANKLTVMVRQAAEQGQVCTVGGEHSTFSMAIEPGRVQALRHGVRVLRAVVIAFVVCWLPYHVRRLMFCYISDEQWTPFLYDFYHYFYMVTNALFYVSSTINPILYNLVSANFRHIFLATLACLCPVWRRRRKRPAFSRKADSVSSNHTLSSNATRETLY
# MC4R antagonist – blocks human MC4R cAMP signaling. P32245. MC4R-expressing cells, MTII-stimulated cAMP, LANCE TR-FRET. AID 540295. hit rate 0.48% among 360,000. inhibition, % at 6.5 µM;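 active = inhibition above its plate's cutoff, the mean of tested wells on that plate plus 3 SD, cut at about 29% in these data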
#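 system = U2OS cells with stable human MC4R expression | also added = Melanotan II challenge after compound preincubation | dosing = one concentration, 6.5 µM nominal | incubation = compound 30 min, challenge 1 h, detection 1 h | measured by = TR-FRET with Eu-cAMP and labeled anti-cAMP, 671 nm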
# U2OS cAMP counter – U2OS forskolin cAMP inhibition counter-screen. parental U2OS, LANCE TR-FRET. hit rate 26% among 1,600. shares compounds with MC4R antagonist. inhibition, % at 6.5 µM;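 active = mean inhibition over triplicates above the low-control well mean plus 3 SD, set per campaign, cut at about 13% in these data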;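 note: signal is single emission at 671 nm which falls as cellular cAMP rises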
# MC4R antag conf – human MC4R cAMP antagonism confirmation; MC4R-expressing cells, MTII-stimulated cAMP, TR-FRET; hit rate 27% among 1,600; inhibition, % at 6.5 µM; shares compounds with MC4R antagonist; in the data active = inhibition above about 29%
# Numbers stand for hits; . = inactive; / = not tested or not shown.
SMILES,MC4R barr agon,aDG glyco up,TAG inh,TbMetRS inhib,NTR1 agonist,MC4R antagonist,U2OS cAMP counter,MC4R antag conf
COc1ccc(CC(=O)Nc2cc3oc4ccccc4c3cc2OC)cc1,.,.,.,.,.,29,.,.
Cc1cc(C)nc(NS(=O)(=O)c2ccc(NC(=O)C3COc4ccccc4O3)cc2)n1 (centres undefined),.,.,/,.,.,29.2,.,.
COc1ccc(-c2cnc3c(NC=O)cc(-c4ccccc4OC)cn23)cc1OC,.,.,.,.,/,.,/,/
CN(Cc1ccccc1)c1nc(N)nc(Cl)c1C=O,.,.,.,.,.,34,17,.
CCc1nc2ccc(C(=O)N3CCN(c4ccccc4)CC3)cn2c1N(C)CCCc1ccccc1,.,.,.,.,/,.,/,/
O=C(Nc1cc(C(F)(F)F)ccc1N1CCOCC1)c1c(F)c(F)c(F)c(F)c1F,.,.,.,.,.,30,16,46
O=C(O)c1cnn(-c2nc(-c3ccc(Br)cc3)cs2)c1C(F)(F)F,.,.,/,.,.,32,.,.
O=C(c1cccc([N+](=O)[O-])c1)c1ccc2c(c1)OCCOCCOCCOCCO2,.,.,.,.,.,35.3,.,.
O=c1c(=Nc2ccccc2O)c(=O)c2ccccc12,.,.,.,.,.,34,.,.
COc1ccc2c(C#CCCO)c(-c3ccc(S(C)(=O)=O)cc3)sc2c1,.,.,.,.,.,36,.,.
Clc1ccc(-n2nnnc2-c2cnc(-c3ccncc3)nc2-c2cccs2)cc1,.,.,.,.,.,.,/,/
CC(C)(C)n1nnnc1C(CCc1ccccc1)N1CCN(C/C=C/c2ccccc2)CC1 (centres undefined),/,.,/,.,/,/,/,/
CCn1cnc2scc(-c3ccccc3)c2c1=O,.,.,.,.,.,.,/,/
CC(C)C[C@H]1COc2cccc(N3CCSCC3)c2S(=O)(=O)N1,/,.,/,.,/,/,/,/
O=[N+]([O-])c1cc(-c2csc(NCCc3nc4cc(Cl)c(Cl)cc4n3CCCO)n2)ccc1Cl,.,.,.,.,.,33,16,.
O=C(C1=C(O)C(=O)N(c2nccs2)C1c1ccccc1)c1cc2ccccc2o1 (centres undefined),.,.,.,.,.,49,19,31
CC(C)[C@H](CN1CCC[C@H]1CN1C(N)=NC[C@H]1C(C)C)N1C[C@@H](Cc2ccccc2)N(CCCC2CCCC2)C1=N,.,.,.,.,.,30,.,.
COC(=O)CSc1ccc(C#N)c(SCC(=O)OC)c1,.,.,.,.,.,35,17,.
CCOc1ccc(NC(=O)COC(=O)c2ccc3c(c2)C(=O)N(CCc2ccccc2)C3=O)cc1,.,.,/,.,.,.,/,/
C=CC[C@H](CC(=O)N[C@H](CO)Cc1ccccc1)C(=O)N[C@H](COC(=O)[C@@H](CC=C)Cc1ccc(F)cc1)Cc1c[nH]c2ccccc12,.,.,.,.,/,.,/,/
CCOC(=O)c1sc(N2N=C(C)/C(=C\c3ccc(OCC(=O)OC)cc3)C2=O)nc1C,.,.,/,.,.,31,.,.
COc1ccc(CCNC2=C(Cl)C(=O)N(CCc3ccc(OC)c(OC)c3)C2=O)cc1OC,.,.,.,.,.,31.2,.,.
CCCCCCNc1nc(-c2ccc(OC)cc2)c(CCC(=O)O)s1,.,.,/,.,.,30,.,.
CC(=O)c1ccc(NC(=O)CN(c2c(C)cccc2C)S(C)(=O)=O)cc1,.,.,/,.,.,.,/,/
CCOC(=O)C(=O)Nc1cccc(C(=O)OCC)c1,.,.,.,.,.,29,.,.
SMILES,MC4R barr agon,aDG glyco up,TAG inh,TbMetRS inhib,NTR1 agonist,MC4R antagonist,U2OS cAMP counter,MC4R antag conf
O=C(NCc1cccc(C(F)(F)F)c1)c1ccc2sc(C3=C[C@@H](O)[C@@H](O)[C@@H](CO)O3)nc2c1,.,.,.,.,/,.,/,/
O=C(NCc1ccncc1)[C@@H]1CCCN1C(=O)[C@H]1CCCN1C(=O)c1cccc(Cl)c1,/,.,/,.,/,/,/,/
Cc1ccc(OCC(=O)NNC(=O)C2CCN(c3nc(C)cc(C)n3)CC2)cc1,.,.,/,.,.,28.6,.,.
O=S(=O)(N/N=C\c1c(F)cccc1Cl)c1ccc(Cl)cc1,.,.,.,.,.,.,/,/
O=c1cc(CN2CCN(c3ccc(Cl)c(Cl)c3)CC2)c2c(ccc3ccccc32)o1,/,.,/,.,/,/,/,/
COc1ccc(C(NC(=O)C2CCN(C/C=C/c3ccc(OC(C)=O)c(OC)c3)CC2)c2ccccn2)cc1 (centres undefined),.,.,.,.,/,.,/,/
CN(C)C1=NC(=O)/C(=C/c2ccc(-c3ccc(S(N)(=O)=O)cc3)o2)S1,/,/,/,/,.,/,/,/
CCCN(CC(=O)Nc1ccccc1C)C(=O)CCN1C(=O)c2cccc([N+](=O)[O-])c2C1=O,.,.,.,.,.,29.7,21.4,32.9
NC(=O)COC(=O)[C@H](Cc1c[nH]c2ccccc12)NC(=O)c1ccc(F)cc1,.,.,/,.,.,31.6,13.8,.
CC(C)NC(=O)c1cccc2c(-c3ccc(F)c(F)c3)coc12,.,.,.,.,/,.,/,/
CCCn1c(C(C)Nc2nc(-c3ccc(Cl)c([N+](=O)[O-])c3)cs2)nc2ccccc21 (centres undefined),.,.,/,.,.,.,/,/
COc1ccc(N2CCN(c3cc(C(=O)Nc4cc(OC)c(OC)c(OC)c4)ncn3)CC2)cc1OC,.,.,.,.,/,.,/,/
N#Cc1c(N2CCSCC2)nsc1-c1ccccc1Cl,.,.,/,.,/,29,24,47
COCCNc1nc(Oc2cncc(Cl)c2)c2sccc2n1,.,.,.,.,/,.,/,/
CC(=O)NC(CC(=O)OCC(=O)c1c(N)n(C)c(=O)n(C)c1=O)c1ccccc1 (centres undefined),.,.,/,.,.,30,.,.
C=CCn1nnnc1-c1cccc(Cl)c1,.,.,.,.,.,34.5,.,.
C/C(CC(=O)Nc1cccc(Cl)c1Cl)=N\NC(=O)c1ccccc1C,.,.,.,.,.,29,.,.
COc1ccc([N+](=O)[O-])c(C=CC(=O)c2ccccn2)c1,.,.,.,.,/,30,.,.
CCOC(=O)C1(C)CCCN(C(=O)c2cc(C)oc2C)C1 (centres undefined),.,.,.,.,/,.,/,/
CCOC(=O)[C@]12CCCC=C1N(Cc1ccccc1)C(=O)[C@H](CC(=O)N1CCC(c3ccccc3)CC1)C2,/,.,/,.,/,/,/,/
COc1ccccc1Cc1c(-c2cccc(Br)c2)nc2c(C)cc(Br)cn12,/,.,/,.,/,/,/,/
CS(=O)(=O)c1ccc(C(=O)OCC(=O)NCc2cccs2)cc1[N+](=O)[O-],.,.,51,.,.,47,22,.
